One data set deals with hMT1 (Homo sapiens, UniProt P48039). As to the kind of experiment: GloSensor cAMP assay. Type of data set: cell-based. Particulars: for hMT1 Schild slope: Schild analysis, antagonism of melatonin, cAMP. In general terms: Cyclic AMP is a second messenger, typically raised through Gs and lowered through Gi signalling.
The next data set concerns the target T1, hMT2 (Homo sapiens, UniProt P49286).
T1 sequence (P49286 1-362): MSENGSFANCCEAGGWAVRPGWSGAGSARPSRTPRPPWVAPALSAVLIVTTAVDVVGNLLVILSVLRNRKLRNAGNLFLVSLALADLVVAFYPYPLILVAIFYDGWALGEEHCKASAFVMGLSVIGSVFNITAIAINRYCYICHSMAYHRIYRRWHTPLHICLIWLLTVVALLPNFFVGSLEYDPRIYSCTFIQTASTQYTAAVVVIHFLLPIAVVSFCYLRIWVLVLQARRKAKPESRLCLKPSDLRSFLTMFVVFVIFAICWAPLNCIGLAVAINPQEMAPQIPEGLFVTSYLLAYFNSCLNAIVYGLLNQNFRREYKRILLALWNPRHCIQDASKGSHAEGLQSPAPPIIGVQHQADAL
Put plainly: cell-based. The format is cell-based. Particulars: for hMT2 Schild slope: Schild analysis, antagonism of melatonin.

Data set [1] has as its target T2, mMT1 (Mus musculus, UniProt Q61184). As to the kind of experiment: GloSensor cAMP assay. Type of data set: cell-based. Particulars: for Emax: HEK293, read-out: mMT1 Emax. The procedure, abridged:
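HEK293T cells in DMEM with 10% dialyzed FBS were co-transfected with a mouse MT1 or MT2 (de-Tango-ized) construct plus GloSensor DNA (8 μg each). Next day, cells were seeded at 20,000/well in DMEM with 1% dialyzed FBS for 24 h, then switched to HBSS, 20 mM HEPES pH 7.4, 0.1% BSA. Inhibition of isoproterenol-stimulated cAMP was read by luminescence.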

Data set [2] can be described thus: Plasma pharmacokinetics and brain distribution. The format is in vivo. Particulars: male, C57BL/6, mouse, iv, 2 mg/kg; for Kp at 30 min: brain and plasma; for AUC / Cmax / Vd / clearance / half-life: plasma. The procedure, abridged:
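Male C57BL/6 mice (nine) got a single 2 mg/kg IV dose in 5% N-methyl pyrrolidone, 5% Solutol HS-15, 90% saline. Retro-orbital blood (~60 μL, three mice per time point, light isoflurane) was taken at 0.08–24 hr and plasma stored at -70°C. Brains were collected at 0.5, 4 and 24 hr and homogenized in ice-cold PBS pH 7.4 at three times brain weight.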

Data set [3] relates to C3H/HeN mice (WT, MT1KO, MT2KO). As to the kind of experiment: Phase shift of circadian running wheel activity onset in constant dark. Type of data set: in vivo. Particulars: CT 10; 0.9 μg/mouse (about 0.03 mg/Kg).
For data set [4] the test system is unchanged. Put plainly: Re-entrainment. The format is in vivo, mouse.
Data set [5] has the same test system. Particulars: cited from earlier work.
Data set [6] deals with T2, mMT1. As to the kind of experiment: 2-[125I]-iodomelatonin competition binding, CHO cell membranes. Particulars: read-out: KD mMT1.
The mark [7] stands for this setting: hMT1 pEC50 (Inverse), inverse agonist, isoproterenol-stimulated cAMP, HEK cells.
Setting [8] is: pEC50 MT1 (IA), inverse agonist, as summarised in PK table.
Setting [9] is: hMT2 pEC50 (Inverse), inverse agonist, isoproterenol-stimulated cAMP, HEK cells.
Setting [10] is: hMT1 pEC50, inhibition of isoproterenol-stimulated cAMP, HEK cells, agonist.
Where [11] appears, read: hMT2 pEC50, inhibition of isoproterenol-stimulated cAMP, HEK cells, agonist.
Setting [12] is: MT2 activity, none detectable up to, cAMP assay.

Structures are written as SMILES. “And” between values parts separate entries of the source, which are not always exact repeats. Identical values can stand only once. Like-named read-outs stand apart in the source and are kept apart here.

T2 sequence (Q61184 whole entry): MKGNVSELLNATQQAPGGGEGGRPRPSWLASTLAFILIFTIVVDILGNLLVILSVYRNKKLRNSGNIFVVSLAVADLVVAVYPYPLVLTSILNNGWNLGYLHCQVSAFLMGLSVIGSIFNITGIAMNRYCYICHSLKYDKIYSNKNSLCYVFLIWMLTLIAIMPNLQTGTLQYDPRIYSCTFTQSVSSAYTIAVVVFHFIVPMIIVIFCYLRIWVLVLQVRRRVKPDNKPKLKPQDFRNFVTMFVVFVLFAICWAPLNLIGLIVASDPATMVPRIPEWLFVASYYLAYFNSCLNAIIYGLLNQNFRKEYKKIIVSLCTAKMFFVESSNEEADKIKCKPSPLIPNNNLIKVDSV
hMT1, sequence (P48039 whole entry): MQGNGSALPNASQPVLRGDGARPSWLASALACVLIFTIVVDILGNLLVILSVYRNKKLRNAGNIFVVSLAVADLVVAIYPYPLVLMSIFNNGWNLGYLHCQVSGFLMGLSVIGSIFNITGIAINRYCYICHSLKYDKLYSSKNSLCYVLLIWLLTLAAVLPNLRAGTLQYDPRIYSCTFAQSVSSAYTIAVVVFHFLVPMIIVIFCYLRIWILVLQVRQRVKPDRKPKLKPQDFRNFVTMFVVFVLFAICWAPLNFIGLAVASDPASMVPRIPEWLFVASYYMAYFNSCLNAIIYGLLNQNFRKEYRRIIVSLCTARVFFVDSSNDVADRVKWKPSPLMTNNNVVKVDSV

Regarding `CC(C)c1ccc(CNc2cccc(-c3nnc[nH]3)c2)cc1` [ZINC157673384], the Kb is 12.6 nM on hMT1 and 200 nM on hMT2. The Emax at hMT1 (HEK293, read-out: hMT1 % Emax (Inverse)) was 47%; on hMT1 (HEK293, read-out: hMT1 Emax), -47 ± 12%; on hMT2 (HEK293, read-out: hMT2 % Emax (Inverse)) it was 153%; on hMT2 (HEK293, read-out: hMT2 Emax), -153 ± 14%; at mMT1 [1], -49 ± 3%. Also, at hMT1, the “hMT1 Schild slope” value was determined as 0.80 ± 0.04. In addition, the EC50 at hMT1 (setting [7]) was 20.9 nM; at hMT1 (setting [8]), 20 nM; at hMT2 (setting [9]), 661 nM; at hMT2 (pEC50 MT2 (IA), inverse agonist, as summarised in PK table), 631 nM; at mMT1 [1] it was 100 nM. Further, the “hMT2 Schild slope” value at hMT2 (cAMP) was found to be 1.0 ± 0.1. The molecule also yielded a Kp at 30 min in data set [2] of 1.43. Further, the AUC in data set [2] was determined as 564 ng·h/mL. The Cmax in data set [2] turned out to be 1300 ng/mL. In data set [2], this molecule showed a Vd of 1.38 L/kg. The molecule also showed a clearance in data set [2] of 58.5 mL/min/kg. The half-life in data set [2] is 19.2 min.

`CN(Cc1ccncc1)c1ccnc(Cl)c1` [ZINC223593565]: the Emax is 86% at hMT1 (HEK293, read-out: hMT1 % Emax) and 58% at hMT2 (HEK293, read-out: hMT2 % Emax). Besides, the EC50 at hMT1 (setting [10]) is 398 nM; at hMT2 (setting [11]), 355 nM.

As for `COC(=O)c1ccc(CSc2nnc(C3CC3)[nH]2)s1` [ZINC159050207], the Emax on hMT1 (HEK293, read-out: hMT1 % Emax) is 99%; at hMT2 (HEK293, read-out: hMT2 % Emax) it was 83%. The figures for the EC50 on hMT1 (setting [10]) and at hMT2 (setting [11]) were 1 nM and 2 nM, respectively.

Molecule `COc1ccc(Br)c(CNc2cccnc2)c1` [ZINC128734226] had an EC50 at hMT1 (setting [10]) of 158 nM. Also, the EC50 at hMT2 (setting [11]) is 6.31 nM. In data set [2], this molecule came in with a concentration ratio (Kp) at 30 min of 1.58, an AUC of 282 ng·h/mL, a Cmax of 1920 ng/mL and a Vd of 1.11 L/kg. In data set [2], this molecule had a clearance of 118 mL/min/kg and a half-life of 17.4 min.

On to `Clc1ccc(CNc2cccc(-c3nnc[nH]3)c2)c(Br)c1` [ZINC555417447], for which the “hMT1 Schild slope” value on hMT1 is 0.98 ± 0.03. The EC50 on hMT1 (setting [7]) is 40.7 nM and 39.8 nM. For the same molecule, the EC50 at hMT1 (setting [8]) is 39.8 nM. Moreover, the “hMT2 Schild slope” value on hMT2 (cAMP) is reported as 1.3 ± 0.4. For the same molecule, the concentration giving a half-maximal response (EC50) on hMT2 (setting [9]) was 2000 nM. In addition, on mMT1 [1], the midpoint of the response, the EC50, lay at 63.1 nM and the Emax was -56 ± 5%. For the same molecule, the “advance of the onset of activity” value in data set [3] is on record as “approximately 1 hour”. In data set [2], the Kp at 30 min is 3.03, the AUC was 494 ng·h/mL, the concentration peaked (Cmax) at 1950 ng/mL and the distribution volume (Vd) amounted to 1.11 L/kg. In addition, in data set [2], the clearance is 67.1 mL/min/kg and the half-life is 16.2 min.

In the case of `COc1ccc(CN(C)C(=O)c2cccc(OC(F)F)c2)cc1O` [ZINC353044322], the EC50 on hMT2 (setting [12]) was over 30000 nM.

Take `COc1ccc(CN(C(=O)[C@H]2C[C@@H]2C)c2ccncc2)cc1` [ZINC151209032]: the Emax at hMT1 (HEK293, read-out: hMT1 % Emax) was 88%. Also, the EC50 on hMT1 (setting [10]) is 2000 nM. Moreover, the “melatonin receptor type selectivity (grouping)” value at hMT1 (hMT1 versus hMT2, cAMP assays) is “MT1-selective”.

Consider `COc1ccc2[nH]cc(CCNC(C)=O)c2c1` [melatonin], for which, in data set [4] (30 μg/mouse), the effect on re-entrainment entry was “accelerates re-entrainment”. Further, in data set [5], the “ED50 (phase advance)” value was 0.72 μg/mouse.

As to `CC(=O)NCCc1c(Cc2ccccc2)[nH]c2ccccc12` [luzindole], the effect on re-entrainment entry in data set [4] (300 μg/mouse) is recorded as “decelerates re-entrainment”.

In the case of `COc1ccc(CN(C(=O)c2ccccc2F)c2ccncc2)cc1` [ZINC151192780], at hMT2 (cAMP), the “selectivity for MT2 over MT1” value stood at 89 fold.

For the molecule `Cc1nc(-c2cccc(NCc3ccccc3Cl)c2)n[nH]1` [ZINC37781618], the EC50 on hMT1 (hMT1 pEC50 (inactive analog), tested at concentrations up to 30μM) was over 31600 nM; on hMT2 (hMT2 pEC50 (inactive analog), tested at concentrations up to 30μM) it was over 31600 nM.

In the case of `Cc1cc(=O)n2ccn(CCc3ccc4c(c3)OC(F)(F)O4)c2n1` [ZINC664088238], the EC50 on hMT1 (setting [10]) is over 10000 nM.

Take `COc1cccc2c1CCN(C(=O)c1ccc(F)nc1)C2` [ZINC182731037]: at hMT2 (setting [12]), the EC50 was over 30000 nM.

Take `COc1ccc2[nH]c(I)c(CCNC(C)=O)c2c1` [2-[^125I]-iodomelatonin, 2-[^125I]-Iodomelatonin]: the Kd at mMT1 [6] (GTP buffer) turned out to be 0.201 nM; on mMT1 [6] (control buffer) it was 0.087 nM.

Regarding `COc1ccc(CN(C(=O)c2scc(C)c2Cl)c2ccncc2)cc1` [ZINC485552623], the EC50 on hMT1 (setting [10]) was over 10000 nM.

Broadly, the Emax is the greatest response seen or fitted, relative to the assay's reference. By EC50 is commonly meant the concentration giving half of the maximal effect. Low readings indicate a more potent agent, high ones a less potent agent. What is called Kp is the ratio of the level in a tissue or fluid to that in plasma or blood. What is called AUC is the area under the concentration-time curve, a measure of exposure. A lower AUC goes with low exposure. Usually Cmax stands for the maximum level reached in the sampled fluid or tissue. For orientation: Vd means a proportionality between amount in the body and measured concentration, not a real space. The term clearance denotes the volume of plasma or blood freed of the substance per unit of time. The term half-life denotes the time needed for the level to fall by half in the phase considered. Usually Kd stands for the free concentration of one partner at which half of the binding sites on the other are occupied at equilibrium, for simple one-to-one binding.

The values above are taken from publication PMC7134359 (Nature, 2020).
